# PAD4 inh = inhibitors of human PAD4; recombinant PAD4, RCA probe fluorescence polarization; Q9UM07; inhibition, % at 6.36 µM; 0.41% of 330,000 active;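 active = percent inhibition above a cutoff equal to the mean of all tested compounds plus 3 SD, cut at about 15% in these data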;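 also: 0% = PAD4 with RCA probe and DMSO and 100% = probe without PAD4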
# TDP2 absorb = TDP2 (human) inhibition, absorbance primary screen | recombinant TDP2, T5PNP hydrolysis, p-nitrophenol absorbance 415 nm | inhibition, % at 12.8 µM | 0.34% of 370,000 active | AID 720702;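 active = inhibition above the mean of all tested compounds plus 3 SD, set per campaign, cut at about 25% in these data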;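 also: 0% = DMSO with enzyme and 100% = buffer with substrate but no TDP2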
#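 Material: recombinant human TDP2; quantity: TDP2 enzyme at 120 nM final; medium: Tris-HCl pH 7.5 with MgCl2; compound: single concentration, 12.8 µM nominal, with 1% DMSO; incubation: 2 h enzyme incubation at 37 °C; signal: epi absorbance; measure: percent inhibition; benchmarks: high control without enzyme, low control DMSO plus TDP2; repeats: singlicate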
# GSTO1 inh = blocks human GSTO1 in RBBP9 counter-screen; P78417; recombinant GSTO1, activity-based probe fluorescence polarization; inhibition, % at 5.96 µM; 1.1% of 300,000 active;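 active = inhibition above the campaign mean inhibition plus 3 SD, cut at about 35% in these data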;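 also: 0% = GSTO1-1 with DMSO and 100% = wells lacking GSTO1-1 enzyme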
# PRMT1 inh = blocks human protein arginine methyltransferase 1; Q99873; recombinant PRMT1, activity-based probe fluorescence polarization; inhibition, % at 2.79 µM; 1.3% of 370,000 active; AID 652257;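 active = inhibition above about 21% made by adding two undisclosed values, limit read from the data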
# Apaf-1 inh = inhibitors of human Apaf-1 apoptosome. O14727. reconstituted apoptosome caspase-3 activity, DEVD-Rh110 fluorescence. inhibition, % at 20 µM. 0.71% of 330,000 active; active = inhibition of at least 40% at 20 µM;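 also: plate controls were DMSO wells for no effect and DEVD-CHO caspase inhibitor wells for full effect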
# Target sequence (O14727 whole entry, looked up): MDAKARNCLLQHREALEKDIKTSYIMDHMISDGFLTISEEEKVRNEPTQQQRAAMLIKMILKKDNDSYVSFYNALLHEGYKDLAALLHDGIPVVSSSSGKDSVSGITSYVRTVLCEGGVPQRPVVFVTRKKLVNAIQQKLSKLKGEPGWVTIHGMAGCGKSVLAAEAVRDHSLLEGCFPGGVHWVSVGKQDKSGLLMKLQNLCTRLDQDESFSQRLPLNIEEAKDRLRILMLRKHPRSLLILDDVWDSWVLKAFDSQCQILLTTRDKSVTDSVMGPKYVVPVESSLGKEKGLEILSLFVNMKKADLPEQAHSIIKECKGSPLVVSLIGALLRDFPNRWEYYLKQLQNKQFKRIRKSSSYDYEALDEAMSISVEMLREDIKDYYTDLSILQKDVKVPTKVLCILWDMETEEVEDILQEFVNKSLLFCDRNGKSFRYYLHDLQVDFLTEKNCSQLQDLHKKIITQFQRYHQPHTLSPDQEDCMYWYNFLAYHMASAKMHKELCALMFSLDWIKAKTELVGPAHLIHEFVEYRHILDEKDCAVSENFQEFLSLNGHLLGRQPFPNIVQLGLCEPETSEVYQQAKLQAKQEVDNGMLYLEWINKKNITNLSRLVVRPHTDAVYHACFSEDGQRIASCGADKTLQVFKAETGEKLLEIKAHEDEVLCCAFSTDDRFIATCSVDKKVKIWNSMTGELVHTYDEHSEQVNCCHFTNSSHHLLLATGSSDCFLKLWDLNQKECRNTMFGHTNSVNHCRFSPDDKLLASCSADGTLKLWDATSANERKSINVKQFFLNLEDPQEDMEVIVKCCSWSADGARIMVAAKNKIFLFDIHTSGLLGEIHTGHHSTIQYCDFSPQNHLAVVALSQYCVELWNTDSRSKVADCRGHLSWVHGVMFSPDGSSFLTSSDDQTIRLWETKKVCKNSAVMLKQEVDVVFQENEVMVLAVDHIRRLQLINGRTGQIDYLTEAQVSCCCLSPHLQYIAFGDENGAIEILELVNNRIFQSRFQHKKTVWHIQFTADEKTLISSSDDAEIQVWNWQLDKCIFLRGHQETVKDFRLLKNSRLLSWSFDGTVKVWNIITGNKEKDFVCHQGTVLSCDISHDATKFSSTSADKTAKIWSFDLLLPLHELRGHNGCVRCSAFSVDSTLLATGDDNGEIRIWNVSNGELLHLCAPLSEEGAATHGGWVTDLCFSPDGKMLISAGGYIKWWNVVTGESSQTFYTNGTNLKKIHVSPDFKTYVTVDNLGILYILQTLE
#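 Assay system: Apoptosome proteins | Medium: pH 7.5 Hepes buffer with CHAPS, BSA, DTT | Also added: Cytochrome c and DEVD-Rh110 substrate | Times: 30 min plus 50 min, RT | Detection: Rhodamine 110 fluorescence at Ex 480/Em 540 nm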
# GSTO1 inh conf = GSTO1 (human) inhibition, confirmation; shares compounds with GSTO1 inh; recombinant GSTO1, probe fluorescence polarization; inhibition, % at 5.96 µM; 54% of 2,400 active;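 active = inhibition above the primary screen's cutoff, its mean inhibition plus 3 SD, cut at about 35% in these data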;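 also: loss of polarization as inhibitors block binding of rhodamine sulfonate ester activity probe; 0% = GSTO1 with DMSO and 100% = wells lacking GSTO1 enzyme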
# PAD4 confirm = confirmation of human PAD4 inhibitors. 28% of 1,200 active. shares compounds with PAD4 inh. recombinant PAD4, RCA probe fluorescence polarization. inhibition, % at 6.36 µM;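 active = mean inhibition across replicates above the hit cutoff set by the earlier primary screen, cut at about 15% in these data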;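 also: inhibitors block active-site labeling by the probe so polarization falls; 0% = PAD4 with probe and DMSO and 100% = probe without PAD4 enzyme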
# Apaf-1 inh conf2 = confirmation of Apaf-1 inhibitors; shares compounds with Apaf-1 inh; reconstituted apoptosome, caspase-3 DEVD-Rh110 fluorescence; inhibition, % at 20 µM; 25% of 1,800 active; AID 504614;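 active = mean inhibition of at least 40% at 20 µM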;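 also: plate controls were DMSO wells for no effect and DEVD-CHO caspase inhibitor control wells for full effect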
# Rh110 quench = interferes with Rh110 fluorescence, flagging false Apaf-1 inhibitors; shares compounds with Apaf-1 inh; activation (fluorescence interference), % at 20 µM; 1,800 tested, under 10 active; Rh110 fluorescence interference, quenched caspase reaction; AID 504615;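 active = signal rise of 40% or more at 20 µM, treated as a fluorescence artifact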
# Apaf1 inh interf = Apaf-1 inhibitor counter-screen fluorescence artifact | shares compounds with Apaf-1 inh | fluorescence interference counterscreen, Apaf-1 assay format | IC50, µM | 460 tested, under 10 active; call rule not given here
# TDP2 confirm = confirmation of human TDP2 inhibitors | shares compounds with TDP2 absorb | recombinant human TDP2, absorbance read-out | inhibition, % at 12.8 µM | 22% of 1,100 active; in the data active = inhibition above about 25%;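 also: 0% = vehicle with enzyme and 100% = no enzyme buffer only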
# * hit, by the source's call; x = no result shown. An excerpt weighted towards active compounds, which were near 2.6% of everything screened.
SMILES,PAD4 inh,TDP2 absorb,GSTO1 inh,PRMT1 inh,Apaf-1 inh,GSTO1 inh conf,Apaf-1 inh conf2,Rh110 quench,TDP2 confirm,others
CCOc1cc(CNc2ccc(N3CCCC3)cc2)cc(Cl)c1OC,-3,8,70*,9,55*,70*,51*,9,x,Apaf1 inh interf=>100
C=CCn1c(NC(=O)c2ccccc2Cl)c(C#N)c2nc3ccccc3nc21,59*,79*,79*,0,96*,62*,60*,5,45*,PAD4 confirm=-2;Apaf1 inh interf=>100
COC(=O)[C@]12C[C@H](CC(=O)N3CCC(c4ccccc4)CC3)C(=O)N(Cc3ccco3)C1=C[C@H](C(C)(C)C)O[C@@H]2C,x,-8,x,3,x,x,x,x,x,
Cc1ccccc1-c1nnc2n1N=C(c1ccc(O)c(O)c1)CS2,x,-2,x,14,x,x,x,x,x,
O=c1[nH]c(Nc2ccccc2)cc2ccccc12,65*,69*,80*,4,96*,47*,94*,-1,66*,PAD4 confirm=18*;Apaf1 inh interf=>100
CCC(Sc1ccc(C(=O)O)cc1)C(=O)O (stereo unspecified),-5,-8,-7,0,-1,x,x,x,x,
COc1ccc(CCNC(=O)C(C)Sc2ccc(C)cc2)cc1OC (stereo unspecified),-7,8,-1,-2,-7,x,x,x,x,
Cc1[nH]c2ccccc2c1/C=N/Nc1nncn1N,35*,74*,23,6,0,x,x,x,4,PAD4 confirm=7
Cc1[nH]n(-c2ccccc2)c(=O)c1C(c1ccc(C(=O)O)cc1)c1c(C)[nH]n(-c2ccccc2)c1=O,73*,99*,60*,1,71*,18,22,6,25*,PAD4 confirm=13
COCCCNC(=O)c1ccc(Cn2c(=O)c3ccccc3n(Cc3ccc([N+](=O)[O-])cc3)c2=O)cc1,x,4,x,0,x,x,x,x,x,
COc1ccccc1Nc1cc2cc(Br)ccc2c(=O)[nH]1,34*,63*,42*,5,97*,12,98*,16,57*,PAD4 confirm=5;Apaf1 inh interf=>100
COCCNC(=O)C(c1ccc(Cl)cc1)N(CCOC)C(=O)CCC(=O)Nc1ccccn1 (stereo unspecified),4,1,-4,3,-4,x,x,x,x,
Cc1nn(-c2ccccc2)c2c1C(c1cccs1)C(C#N)=C(N)O2 (stereo unspecified),6,x,16,x,-10,x,x,x,x,
CCOc1ccc2noc3c2c1C(=O)c1ccccc1-3,135*,39*,40*,150*,76*,13,56*,-20,34*,PAD4 confirm=131*
COC(=O)[C@H](Cc1ccccc1)NC(=O)[C@H]1O[C@@H](n2cnc3c(=O)[nH]c(N)nc32)[C@H](O)[C@@H]1O,x,-7,x,2,x,x,x,x,x,
Cc1cc(=O)n2nc(N3CCCC(C(=O)Nc4cccc(C)c4C)C3)sc2n1 (stereo unspecified),x,3,x,9,x,x,x,x,x,
CC(=O)NNC(=O)CCn1c2c(c3ccccc31)CCCC2,-3,6,-3,-4,-3,x,x,x,x,
CN(C)c1cccc2c1c(NC(=O)Nc1ccc(F)cc1F)nn2C,-1,4,0,1,-4,x,x,x,x,
Cc1ccc(-c2c(NC(=O)C3CC3)nc3ncccn23)cc1,x,6,x,-2,x,x,x,x,x,
CC1(c2nnnn2C2CCCCC2)CCCC(=O)N1CCc1ccc(O)cc1 (stereo unspecified),x,-2,x,-1,x,x,x,x,x,
COc1ccc(C(=O)NNC(=O)CCn2nnc(-c3ccc(Cl)cc3)n2)cc1OC,-6,-1,0,-2,-2,x,x,x,x,
CC(=O)C1=C(C)OC2(O)c3ccccc3C(=O)C12O (stereo unspecified),-11,57*,72*,1,93*,80*,90*,4,61*,Apaf1 inh interf=>100
CCOC(=O)C1=C(COC(=O)c2ccc([N+](=O)[O-])s2)NC(=O)NC1C (stereo unspecified),26*,39*,x,-1,46*,x,38,3,41*,PAD4 confirm=17*
COC(=O)c1ccc(OC)c(CN2CCCN(Cc3ccc(F)cc3)S2(=O)=O)c1,1,-9,-2,-1,21,x,x,x,x,
Cc1ccccc1-c1cc2c(nn1)-c1ccccc1C2=O,58*,63*,75*,3,97*,70*,61*,-7,50*,PAD4 confirm=-8;Apaf1 inh interf=>100
SMILES,PAD4 inh,TDP2 absorb,GSTO1 inh,PRMT1 inh,Apaf-1 inh,GSTO1 inh conf,Apaf-1 inh conf2,Rh110 quench,TDP2 confirm,others
CCc1nnc(N/N=C/c2cccs2)n1N,34*,69*,17,3,0,x,x,x,3,PAD4 confirm=-6
NC1=C(c2ccc([N+](=O)[O-])cc2)C(=O)CO1,-1,-14,-4,-2,-4,x,x,x,x,
CCCCOc1ccc(C(=O)NC2CCCCN(Cc3cccc(Cl)c3)C2=O)cc1 (stereo unspecified),x,-7,x,1,x,x,x,x,x,
COc1ccc(OC)c(Nc2cc3ccccc3c(=O)[nH]2)c1,39*,68*,71*,8,97*,6,94*,5,61*,PAD4 confirm=-1;Apaf1 inh interf=>100
CCN1C(=O)CC(N2CCC(C(=O)OC)CC2)C1=O (stereo unspecified),-5,2,0,-2,10,x,x,x,x,
Cc1ccc(SCC(=O)OCC(=O)N(CCC#N)c2ccccc2)cc1C,2,10,6,5,9,x,x,x,x,
O/C=c1\ccc2cccc3nc(C(F)(F)F)nc1c23,-15,-4,64*,40*,79*,76*,86*,-40,x,Apaf1 inh interf=20*
N#Cc1cccc(C(=O)N2CCC(Oc3cccnc3)CC2)c1,x,7,x,-6,x,x,x,x,x,
COCCN1C=C2C(=O)C(C)(OC(=O)C3CCCC3)C(=O)C(c3ccccc3)=C2C=C1CCCC(=O)OC (stereo unspecified),-6,30*,45*,3,30,26,x,x,22,
Nc1ccc2nn(-c3cccc4ccccc34)nc2c1,2,36*,61*,-2,96*,7,75*,12,36*,Apaf1 inh interf=>100
O[C@@H](Cc1ccccc1)[C@@H](/C=C/c1ccccc1)NCCc1ccccc1,x,-3,x,2,x,x,x,x,x,
CCc1nc2ccc(C(=O)Nc3ccc(Cl)c(Cl)c3)cn2c1N(C)Cc1ccc(OC)cc1,x,7,x,-1,x,x,x,x,x,
O=C(CSc1nc2c(c(=O)n1-c1ccccc1)SCC2)NCC1CCCO1 (stereo unspecified),-2,-7,13,1,-6,x,x,x,x,
